Assays:
L1210 [1] = experiment: In vitro test against L1210 murine leukemia cell growth rate at 10 uM concentration; format: functional, Mus musculus
How it was run: (§1)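 L1210 cells were grown in static suspension culture in Fischer's medium with test compound, and counted twice daily over 3 days. Growth rate is the control population doubling time (average 12 h) divided by the treated doubling time, as a % of control. The IC50 is the concentration that reduces the growth rate to 50% of control.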

Brugia pahangi [2] = experiment: Antifilarial activity measured against the adult worms of Brugia pahangi in jirds by subcutaneous administration; parameters: concentration or dose not given beside the values
L1210 [3] = experiment: Compound was tested in vitro against L1210 murine leukemia cell growth rate at a concentration of 100 uM; format: functional, Mus musculus; how it was run: as §1
L1210 [4] = experiment: Compound was tested in vitro for its inhibitory activity against L1210 murine leukemia cell growth at a concentration of 100 uM; format: functional, cell-based; conditions: Mus musculus; how it was run: as §1
L1210 [5] = experiment: In vitro for its inhibitory activity against L1210 murine leukemia cell growth; format: functional, cell-based; conditions: Mus musculus; how it was run: as §1
Brugia pahangi [6] = experiment: Antifilarial activity measured against the adult worms of Brugia pahangi in jirds by subcutaneous administration; format: functional; parameters: concentration or dose not given beside the values
How it was run: (§2)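 Jirds carrying implanted adult worms (three to five per group) were dosed once daily for 5 consecutive days, or on day 1 only where noted. Dosing was subcutaneous or oral, with drug as a solution or suspension in aqueous 1% (hydroxyethyl)cellulose plus 0.1% Tween 80. Survivors were necropsied 55 to 70 days after the first dose and searched for adult worms. Counts are given as % of control.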

Brugia pahangi [7] = experiment: Antifilarial activity was measured against the adult worms of Brugia pahangi in jirds by subcutaneous administration at a dose of 6.2 mg/kg/day; format: functional; how it was run: as §2
Brugia pahangi [8] = experiment: Antifilarial activity was measured against the adult worms of Brugia pahangi in jirds by subcutaneous administration at a dose of 12.5 mg/kg/day; format: functional; how it was run: as §2
Homo sapiens [9] = organism: Homo sapiens; experiment: Compound was tested in vitro for its inhibitory activity against human epidermoid carcinoma cell (H. Ep. 2) growth at a concentration of 10 uM; format: functional; conditions: HEp-2
Homo sapiens [10] = organism: Homo sapiens; experiment: Compound was tested in vitro against human epidermoid carcinoma cell (H. Ep. 2) growth rate at a concentration of 10 uM; format: functional
Brugia pahangi [11] = experiment: Antifilarial activity was measured against the adult worms of Brugia pahangi in jirds by oral administration at a dose of 100 mg/kg/day; format: functional; how it was run: as §2
Brugia pahangi [12] = experiment: Antifilarial activity was measured against the adult worms of Brugia pahangi in jirds by subcutaneous administration at a dose of 1.6 mg/kg/day; format: functional; how it was run: as §2
Acanthocheilonema viteae [13] = experiment: Antifilarial activity was measured against the adult worms of Acanthocheilonema viteae in jirds by oral administration at a dose of 100 mg/kg/5 days; format: functional; how it was run: as §2
Brugia pahangi [14] = experiment: Antifilarial activity was measured against the adult worms of Brugia pahangi in jirds by subcutaneous administration at a dose of 50 mg/kg/day; format: functional; how it was run: as §2
Brugia pahangi [15] = experiment: Antifilarial activity was measured against the adult worms of Brugia pahangi in jirds by subcutaneous administration at a dose of 25 mg/kg/day
Brugia pahangi [16] = experiment: Antifilarial activity was measured against the adult worms of Brugia pahangi in jirds by subcutaneous administration at a dose of 100 mg/kg/day; format: functional; how it was run: as §2
Brugia pahangi [17] = experiment: Antifilarial activity was measured against the adult worms of Brugia pahangi in jirds by subcutaneous administration at a concentration of 100 mg/kg/day
Acanthocheilonema viteae [18] = experiment: Antifilarial activity was measured against the adult worms of Acanthocheilonema viteae in jirds by oral administration at a concentration of 100 mg/kg/day; format: functional; how it was run: as §2
Acanthocheilonema viteae [19] = experiment: Antifilarial activity was measured against the adult worms of Acanthocheilonema viteae in jirds by subcutaneous administration at a concentration of 50 mg/kg/day; format: functional; how it was run: as §2
Brugia pahangi [20] = experiment: Antifilarial activity was measured against the adult worms of Brugia pahangi in jirds by subcutaneous administration at a dose of 6.5 mg/kg/day; format: functional; how it was run: as §2
Acanthocheilonema viteae [21] = experiment: Antifilarial activity was measured against the adult worms of Acanthocheilonema viteae in jirds by subcutaneous administration at a dose of 15.6 mg/kg/5 days; format: functional; conditions: in the assay text read “1.56 mg/kg/5 days” for “15.6 mg/kg/5 days”; how it was run: as §2
Brugia pahangi [22] = experiment: Antifilarial activity was measured against the adult worms of Brugia pahangi in jirds by subcutaneous administration at a concentration of 25 mg/Kg/day
Brugia pahangi [23] = experiment: Antifilarial activity was measured against the adult worms of Brugia pahangi in jirds by subcutaneous administration at a dose of 25 mg/Kg/day; format: functional; how it was run: as §2
Brugia pahangi [24] = experiment: Antifilarial activity was measured against the adult worms of Brugia pahangi in jirds by subcutaneous administration at a dose of 6.2 mg/Kg/day; format: functional; how it was run: as §2
Brugia pahangi [25] = experiment: Antifilarial activity was measured against the adult worms of Brugia pahangi in jirds by subcutaneous administration at a concentration of 12.5 mg/Kg/day
Brugia pahangi [26] = experiment: Antifilarial activity was measured against the adult worms of Brugia pahangi in jirds by subcutaneous administration at a dose of 100 mg/Kg/day; format: functional; how it was run: as §2

COC(=O)Nc1nc2cc(C(=O)Nc3ccc(F)cc3)ccc2[nH]1
Control (L1210 [1]): 92% | Control (Brugia pahangi [2]): 67%

COC(=O)Nc1nc2cc(C(=O)N3CCOCC3)ccc2[nH]1
Control (L1210 [3]): 0% | IC50 (L1210 [4]): 60000 nM

COC(=O)Nc1nc2cc(C(=O)OCCC(C)CC(C)(C)C)ccc2[nH]1 (stereo unspecified)
IC50 (L1210 [5]): 740 nM | Control (L1210 [1]): 0% | Control (Brugia pahangi [6]): 85%

COC(=O)Nc1nc2cc(C(=O)OC(C)C)ccc2[nH]1
IC50 (L1210 [5]): 700 nM | Control (Brugia pahangi [7]): 18% | Control (Brugia pahangi [8]): 0% | Control (L1210 [1]): 0% | IC50 (Homo sapiens [9]): 220 nM | Control (Homo sapiens [10]): 0% | Control (Brugia pahangi [2]): 0% | Control (Brugia pahangi [11]): 100% | Control (Brugia pahangi [12]): 51%

CCNC(=O)c1ccc2[nH]c(NC(=O)OC)nc2c1
Control (Acanthocheilonema viteae [13]): 80% | IC50 (L1210 [5]): 10000 nM | Control (Brugia pahangi [14]): 0% | Control (L1210 [1]): 41% | Control (Brugia pahangi [15]): 0% | Control (Brugia pahangi [16]): 0% | IC50 (Homo sapiens [9]): 6000 nM | Control (Homo sapiens [10]): 0% | Control (Brugia pahangi [11]): 89%

O=C(Nc1nc2cc(C(=O)OCC3CC3)ccc2[nH]1)OCC1CC1
IC50 (L1210 [5]): 2200 nM | Control (L1210 [1]): 24% | Control (Brugia pahangi [6]): 72%

CCOC(=O)Nc1nc2cc(C(=O)O)ccc2[nH]1
Control (L1210 [3]): 100% | Control (Brugia pahangi [6]): 90%

CCCOC(=O)c1ccc2[nH]c(NC(=O)OC)nc2c1
IC50 (L1210 [5]): 7400 nM | Control (L1210 [1]): 38% | Control (Brugia pahangi [17]): 100%

COC(=O)Nc1nc2cc(C(=O)OCc3cccs3)ccc2[nH]1
Control (L1210 [1]): 93% | Control (Brugia pahangi [6]): 71% | IC50 (Homo sapiens [9]): 2300 nM | Control (Homo sapiens [10]): 0%

COC(=O)Nc1nc2cc(C(=O)N3CCN(C(=O)N(C)C)CC3)ccc2[nH]1
Control (Brugia pahangi [2]): 94%

CCN(CC)C(=O)N1CCN(C(=O)c2ccc3[nH]c(NC(=O)OC)nc3c2)CC1
Control (L1210 [1]): 100% | Control (Brugia pahangi [2]): 100%

COC(=O)Nc1nc2cc(C(=O)OCc3ccc(F)cc3)ccc2[nH]1
Control (Brugia pahangi [6]): 83%

COC(=O)Nc1nc2cc(C(=O)N3CCN(C)CC3)ccc2[nH]1
Control (L1210 [1]): 100% | Control (Brugia pahangi [17]): 101%

CCOC(=O)Nc1nc2cc(C(=O)OCC)ccc2[nH]1
IC50 (L1210 [5]): 760 nM | Control (L1210 [1]): 0% | Control (Brugia pahangi [6]): 62% | IC50 (Homo sapiens [9]): 290 nM | Control (Homo sapiens [10]): 0%

COC(=O)Nc1nc2cc(C(=O)N3CCNCC3)ccc2[nH]1
Control (Brugia pahangi [2]): 55%

COC(=O)Nc1nc2cc(C(=O)N(C)C)ccc2[nH]1
Control (L1210 [1]): 88% | Control (Brugia pahangi [2]): 95%

COC(=O)Nc1nc2cc(NC(=O)c3cccc(F)c3)ccc2[nH]1
Control (L1210 [1]): 100%

COC(=O)Nc1nc2cc(C(=O)OCC3CC3)ccc2[nH]1
IC50 (L1210 [5]): 6900 nM | Control (L1210 [1]): 45% | Control (Brugia pahangi [6]): 69%

COC(=O)Nc1nc2cc(C(=O)OCCC(C)C)ccc2[nH]1
IC50 (L1210 [5]): 10000 nM | Control (L1210 [1]): 60% | Control (Brugia pahangi [6]): 69%

COC(=O)Nc1nc2cc(C(=O)Nc3ccc(C(F)(F)F)cc3)ccc2[nH]1
Control (L1210 [1]): 100% | Control (Brugia pahangi [2]): 77%

C#CCOC(=O)c1ccc2[nH]c(NC(=O)OC)nc2c1
IC50 (L1210 [5]): 10000 nM | Control (L1210 [1]): 58% | Control (Brugia pahangi [6]): 79%

COC(=O)Nc1nc2cc(NC(=O)c3ccccc3F)ccc2[nH]1
Control (L1210 [3]): 0% | IC50 (L1210 [4]): 14000 nM | Control (Brugia pahangi [2]): 116%

COC(=O)Nc1nc2cc(C(=O)NCC(C)(C)C)ccc2[nH]1
IC50 (L1210 [5]): 8600 nM | Control (L1210 [1]): 48% | Control (Acanthocheilonema viteae [18]): 54% | Control (Acanthocheilonema viteae [19]): 0% | Control (Brugia pahangi [17]): 0% | Control (Brugia pahangi [2]): 50%

CC(C)OC(=O)Nc1nc2cc(C(=O)OC(C)C)ccc2[nH]1
IC50 (L1210 [5]): 730 nM | Control (L1210 [1]): 0% | Control (Brugia pahangi [6]): 87% | IC50 (Homo sapiens [9]): 390 nM | Control (Homo sapiens [10]): 0%

COC(=O)Nc1nc2cc(C(=O)NC(C)C)ccc2[nH]1
Control (Brugia pahangi [20]): 4% | IC50 (L1210 [5]): 2000 nM | Control (Acanthocheilonema viteae [21]): 57% | Control (Brugia pahangi [8]): 0% | Control (L1210 [1]): 0% | Control (Brugia pahangi [6]): 0% | IC50 (Homo sapiens [9]): 1600 nM | Control (Homo sapiens [10]): 0% | Control (Brugia pahangi [11]): 110% | Control (Brugia pahangi [12]): 94%

COC(=O)Nc1nc2cc(NC(=O)c3ccc(F)cc3)ccc2[nH]1
Control (Brugia pahangi [2]): 133%

COC(=O)Nc1nc2cc(C(=O)OC)ccc2[nH]1
Control (Brugia pahangi [22]): 4% | IC50 (L1210 [5]): 5000 nM | Control (Brugia pahangi [23]): 53% | Control (Brugia pahangi [24]): 79% | Control (L1210 [1]): 50% | IC50 (Homo sapiens [9]): 1100 nM | Control (Homo sapiens [10]): 0% | Control (Brugia pahangi [25]): 12%

COC(=O)Nc1nc2cc(C(=O)O)ccc2[nH]1
Control (Brugia pahangi [26]): 0% | Control (L1210 [1]): 100%

C=CCOC(=O)c1ccc2[nH]c(NC(=O)OC)nc2c1
IC50 (L1210 [5]): > 10000 nM | Control (L1210 [1]): 75% | Control (Brugia pahangi [6]): 87%

COC(=O)Nc1nc2cc(C(=O)OCC(C)(C)C)ccc2[nH]1
Control (Brugia pahangi [6]): 82%

CCCOC(=O)Nc1nc2cc(C(=O)OCCC)ccc2[nH]1
IC50 (L1210 [5]): 8200 nM | Control (L1210 [1]): 36% | Control (Brugia pahangi [6]): 85%

CCOC(=O)c1ccc2[nH]c(NC(=O)OC)nc2c1
IC50 (L1210 [5]): 2800 nM | Control (Brugia pahangi [8]): 6% | Control (L1210 [1]): 0% | Control (Brugia pahangi [6]): 0% | IC50 (Homo sapiens [9]): 240 nM | Control (Homo sapiens [10]): 0% | Control (Brugia pahangi [12]): 100%

COC(=O)Nc1nc2cc(C(=O)c3cccs3)ccc2[nH]1 [NOCODAZOLE]
IC50 (L1210 [5]): 38 nM | Control (L1210 [1]): 0% | IC50 (Homo sapiens [9]): 33 nM | Control (Homo sapiens [10]): 0%
